Laboratory results published in ChEMBL document CHEMBL1139499, “Nucleotides and pronucleotides of 2,2-bis(hydroxymethyl)methylenecyclopropane analogues of purine nucleosides: synthesis and antiviral activity” (J Med Chem, 2005).

What was measured:
[1] = tested on: HFF; assay: Cytotoxic concentration against AD169 strain of human cytomegalovirus infected HFF cells of human (by neutral red uptake); type: functional
[2] = tested on: Human betaherpesvirus 5; assay: Effective concentration for antiviral activity against AD169 strain of human cytomegalovirus in plaque reduction assay; type: functional, organism-based
How it was run: (§1)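 Human CMV (Towne and AD169 strains) grown in HFF cell culture; antiviral effect read by plaque reduction or by cytopathic effect (CPE) inhibition. Cytotoxicity measured in HFF cells. Single experiments unless specified otherwise.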

[3] = tested on: Human alphaherpesvirus 1; assay: Effective concentration required to inhibit herpes simplex virus 1 in BSC-1 cells in ELISA; type: functional, organism-based; details: Human alphaherpesvirus 1, BSC-1
How it was run: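 HSV-1 assayed in BSC-1 cells with ELISA read-out; cytotoxicity in these assays determined in KB cells. Single experiments unless specified otherwise.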

[4] = tested on: MEF; assay: Cytotoxic concentration against murine cytomegalovirus infected MEF cells; type: functional; details: Mus musculus
[5] = tested on: KB (Homo sapiens); assay: Cytotoxic concentration required to inhibit KB cells
[6] = tested on: HFF; assay: Cytotoxic concentration against towne strain of human cytomegalovirus infected HFF cells of human (visual cytotoxicity); type: functional; how it was run: as §1
[7] = Cytotoxic concentration to inhibit replication in H-1 cells (in CEM cells); type: functional; details: Homo sapiens, CCRF-CEM
How it was run: (§2)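 EBV assayed in H-1 cells by DNA hybridization. Cytotoxicity determined separately in CEM cells. Single experiments unless specified otherwise.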

[8] = tested on: Human alphaherpesvirus 1; assay: Effective concentration required to inhibit herpes simplex virus 1 in vero cells in plaque reduction assay; type: functional, organism-based; details: Human alphaherpesvirus 1, Vero
How it was run: (§3)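 HSV-1 and HSV-2 assayed in Vero cells by plaque reduction. Single experiments unless specified otherwise.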

[9] = tested on: Human alphaherpesvirus 2; assay: Effective concentration required to inhibit herpes simplex virus 2 in HFF cells in cytopathic effect (CPE) assay; type: functional, organism-based; details: Human alphaherpesvirus 2, HFF
How it was run: (§4)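 HSV-1 and HSV-2 assayed in HFF cells by cytopathic effect (CPE) inhibition and by plaque reduction. Cytotoxicity measured in HFF cells. Single experiments unless specified otherwise.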

[10] = tested on: Human gammaherpesvirus 4; assay: Effective concentration required to inhibit Epstein-barr virus replication in H-1 cells in DNA hybridization assay; type: functional, organism-based; details: human gammaherpesvirus 4, H-1; how it was run: as §2
[11] = Effective concentration required to inhibit varicella zoster virus replication in HFF cells; type: functional, cell-based; details: Human alphaherpesvirus 3, HFF
How it was run: (§5)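 VZV assayed in HFF cells by cytopathic effect (CPE) inhibition or by plaque reduction. Single experiments unless specified otherwise.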

[12] = tested on: Human betaherpesvirus 5; assay: Effective concentration for antiviral activity against towne strain of human cytomegalovirus in plaque reduction assay; type: functional, organism-based; how it was run: as §1
[13] = tested on: Human alphaherpesvirus 1; assay: Effective concentration required to inhibit herpes simplex virus 1 in HFF cells in cytopathic effect (CPE) assay; type: functional, organism-based; details: Human alphaherpesvirus 1, HFF; how it was run: as §4
[14] = tested on: Human alphaherpesvirus 2; assay: Effective concentration required to inhibit herpes simplex virus 2 in vero cells in plaque reduction assay; type: functional, organism-based; details: Human alphaherpesvirus 2, Vero; how it was run: as §3
[15] = tested on: Daudi; assay: Cytotoxic concentration to inhibit replication in daudi cells; type: functional; details: Homo sapiens
[16] = tested on: Hepatitis B virus; assay: Effective concentration required to inhibit hepatitis B virus replication in 2.2.15 cells in DNA hybridization assay; type: functional, organism-based; details: HepG2 2.2.15
How it was run: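 HBV assayed in 2.2.15 cells by DNA hybridization. CC50 values are those from the EBV/H-1 cytotoxicity determination, run in CEM cells. Single experiments unless specified otherwise.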

[17] = tested on: Human gammaherpesvirus 4; assay: Effective concentration required to inhibit Epstein-barr virus replication in daudi cells in viral capsid immunofluorescence ELISA; type: functional, organism-based; details: human gammaherpesvirus 4, Daudi
[18] = tested on: HFF; assay: Cytotoxic concentration against AD169 strain of human cytomegalovirus infected HFF cells of human (by cytopathic effect inhibition assay); type: functional; how it was run: as §1
[19] = tested on: HFF; assay: Cytotoxic concentration against town strain of human cytomegalovirus infected HFF cells of human (visual cytotoxicity); type: functional; how it was run: as §1
[20] = Effective concentration required to inhibit varicella zoster virus replication in HFF cells in cytopathic reduction assay; type: functional, cell-based; details: Human alphaherpesvirus 3, HFF; how it was run: as §5
[21] = Effective concentration required to inhibit varicella zoster virus replication in HFF cells in plaque reduction assay; type: functional, cell-based; details: Human alphaherpesvirus 3, HFF; how it was run: as §5
[22] = tested on: HFF; assay: Cytotoxic concentration to inhibit herpes simplex virus 2 infected HFF cells; type: functional; details: Homo sapiens; how it was run: as §4
[23] = tested on: HFF; assay: Cytotoxic concentration to inhibit herpes simplex virus 1 infected HFF cells; type: functional; details: Homo sapiens; how it was run: as §4
[24] = tested on: Vero; assay: Cytotoxic concentration required to inhibit herpes simplex virus 1 infected vero cells; type: functional; details: Chlorocebus sabaeus
[25] = tested on: HFF; assay: Cytotoxic concentration to inhibit Herpes simplex virus 2 infected HFF cells; type: functional; details: Homo sapiens; how it was run: as §4
[26] = tested on: HFF; assay: Cytotoxic concentration to inhibit Herpes simplex virus 1 infected HFF cells; type: functional; details: Homo sapiens; how it was run: as §4
[27] = tested on: Vero; assay: Cytotoxic concentration required to inhibit herpes simplex virus 2 infected vero cells; type: functional; details: Chlorocebus sabaeus
[28] = tested on: HFF; assay: Cytotoxic concentration to inhibit replication in HFF cells in cytopathic effect inhibition assay; type: functional; details: Homo sapiens; how it was run: as §1
[29] = tested on: HFF; assay: Cytotoxic concentration against towne strain of human cytomegalovirus infected HFF cells of human (visual cytotoxicity); range=100-200; type: functional; how it was run: as §1
[30] = species: Homo sapiens; assay: Cytotoxic concentration to inhibit replication in 2.2.15 cells; type: functional; details: HepG2 2.2.15

SMILES	CC50 [1]	EC50 [2]	EC50 [3]	CC50 [4]	CC50 [5]	CC50 [6]	CC50 [7]	EC50 [8]	EC50 [9]	EC50 [10]	EC50 [11]	EC50 [12]	EC50 [13]	EC50 [14]	CC50 [15]	EC50 [16]	EC50 [17]	CC50 [18]	other results
Nc1ncnc2c1ncn2/C=C1/CC1(CO)CO	> 404 µM	11.7 µM	50 µM	> 404 µM	> 100 µM	> 100 µM	> 50 µM	> 50 µM	> 404 µM	> 20 µM	> 404 µM	2.4 µM	> 404 µM	> 50 µM	> 202 µM	> 10 µM			
Nc1nc(O)c2ncn(/C=C3\CC34COP(=O)(O)OC4)c2n1 (stereo not given)		> 299 µM	> 100 µM		> 100 µM	> 100 µM	> 100 µM	> 50 µM	> 299 µM	> 20 µM	> 299 µM	> 100 µM	> 299 µM	50 µM	> 150 µM	> 20 µM	> 150 µM	> 299 µM	
COC(=O)C(C)NP(=O)(OCC1(CO)C/C1=C\n1cnc2c(O)nc(N)nc21)Oc1ccccc1 (stereo not given)		> 198 µM	70 µM		> 100 µM	> 100 µM	> 100 µM	> 50 µM	> 198 µM	> 20 µM	> 198 µM	> 100 µM	> 198 µM	> 50 µM	> 198 µM	> 10 µM	> 99 µM	> 198 µM	
Nc1nc(O)c2ncn(/C=C3\CC3(CO)COP(=O)(O)O)c2n1 (stereo not given)		> 291 µM	> 100 µM		> 100 µM		> 100 µM	> 50 µM	> 291 µM	> 20 µM	> 291 µM	> 100 µM	> 291 µM	> 50 µM	> 146 µM	> 20 µM	> 146 µM	> 291 µM	CC50 [19]: > 100 µM
COC(=O)C(C)NP(=O)(OCC1(CO)C/C1=C/n1cnc2c(O)nc(N)nc21)Oc1ccccc1 (stereo not given)	> 198 µM	8.1 µM	> 100 µM	> 198 µM	> 100 µM	> 100 µM	35 µM	> 50 µM	> 198 µM	3.4 µM		3.6 µM	> 198 µM	> 50 µM	> 198 µM	4.1 µM	> 99 µM		EC50 [20]: 6.3 µM; EC50 [21]: 7.3 µM
COC(=O)C(C)NP(=O)(OCC1(CO)C/C1=C\n1cnc2c(N)ncnc21)Oc1ccccc1 (stereo not given)		> 205 µM	> 100 µM		> 100 µM	> 100 µM	> 25 µM	> 30 µM	> 205 µM	> 20 µM	> 205 µM	> 100 µM	> 205 µM	> 30 µM	> 102 µM	> 20 µM	> 102 µM	> 205 µM	
Nc1nc(O)c2ncn(/C=C3/CC3(CO)COP(=O)(O)O)c2n1 (stereo not given)	> 291 µM	1.1 µM	> 100 µM	175 µM	> 100 µM	100 µM	62 µM	50 µM	23.3 µM	2.3 µM	> 291 µM	0.25 µM	9.9 µM	> 50 µM	> 146 µM	15 µM	> 146 µM		CC50 [22]: > 291 µM; CC50 [23]: > 291 µM
Nc1nc(O)c2ncn(/C=C3/CC34COP(=O)(O)OC4)c2n1 (stereo not given)	> 301 µM	6 µM	20 µM	> 301 µM	> 100 µM	> 100 µM	> 100 µM	16 µM	242 µM	> 20 µM	> 301 µM	20 µM	> 301 µM	22 µM	> 150 µM	0.8 µM	0.96 µM		CC50 [24]: > 100 µM
COC(=O)C(C)NP(=O)(OCC1(CO)C/C1=C/n1cnc2c(N)ncnc21)Oc1ccccc1 (stereo not given)	200 µM	18.4 µM	55 µM		3.5 µM	32 µM	3.8 µM	> 40 µM	22.1 µM	3 µM	> 41 µM	3 µM	21.1 µM	> 40 µM	> 102 µM	12.8 µM	> 102 µM		CC50 [25]: 200 µM; CC50 [26]: 200 µM
Nc1nc2c(ncn2COCCO)c(=O)[nH]1 [ACYCLOVIR]			1.5 µM		> 100 µM			13.5 µM	6.7 µM		1.6 µM		0.9 µM	32.3 µM	> 222 µM		1.1 µM		CC50 [27]: > 200 µM; CC50 [25]: > 444 µM; CC50 [26]: > 444 µM; CC50 [28]: > 444 µM; CC50 [24]: > 200 µM
Nc1nc2c(ncn2/C=C2/CC2(CO)CO)c(=O)[nH]1 [FILOCICLOVIR]	> 380 µM	0.49 µM	> 100 µM	> 380 µM	> 100 µM		> 50 µM	> 50 µM	> 380 µM		> 380 µM	0.33 µM	> 380 µM	> 50 µM	74 µM	> 10 µM			CC50 [29]: 200 µM
Nc1nc2c(ncn2COC(CO)CO)c(=O)[nH]1 [GANCICLOVIR]	> 392 µM	1.6 µM		> 392 µM						5 µM		2.1 µM							CC50 [19]: > 100 µM
Nc1ccn([C@@H]2CS[C@H](CO)O2)c(=O)n1 [LAMIVUDINE]																0.05 µM			CC50 [30]: > 100 µM
